Square brackets hold non-standard residues; d marks the D form. Peptide text beside a SMILES is read from it. * marks the point of attachment. NMeF = CN[C@@H](Cc1ccccc1)C(=O)O; NMeV = CN[C@H](C(=O)O)C(C)C; X1 = C#CCCCC[C@H](C)C(=O)*; X2 = C#CCCC/C=C(\C)C(=O)*
Key:
Type in all cases: functional, organism-based
Plasmodium falciparum = experiment: Antimalarial activity against chloroquine-resistant Plasmodium falciparum Indochina W2 infected human erythrocytes assessed as uptake of PicoGreen after 48 hrs; details: Indochina W2, 48 h
Trypanosoma cruzi = experiment: Antiparasitic activity against Trypanosoma cruzi Tulahuen C4 infected african green monkey Vero cells expressing beta-galctosidase after 5 days; details: 120 h
Summary of the method: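 Parasite is a transgenic β-galactosidase-expressing Trypanosoma cruzi, Tulahuen strain clone C4; assay run as in earlier work.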

Leishmania donovani = experiment: Antileishmanial activity against Leishmania donovani LD-1S/MHOM/SD/00-1S amastigotes after 72 hrs by PicoGreen fluorescence assay
Summary of the method: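 Axenic amastigotes of WHO reference strain LD-1S/MHOM/SD/00-strain 1S; assay run as in earlier work.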

What does the source list for `C#CCCCC[C@H](C)C(=O)N(C)[C@H](C(=O)N(C)[C@H](C(=O)N(C)[C@H](C(=O)N(C)[C@H](C(N)=O)C(C)C)C(C)C)C(C)C)C(C)C` [DRAGONAMIDE B] (X1-[NMeV][NMeV][NMeV][NMeV]-NH2)?
IC50 (Plasmodium falciparum): > 10 µM; IC50 (Trypanosoma cruzi): > 10 µM; IC50 (Leishmania donovani): > 10 µM

How did the IC50 (Plasmodium falciparum) turn out when `C#CCCCC[C@H](C)C(=O)N(C)[C@H](C(=O)N(C)[C@H](C(=O)N(C)[C@H](C(=O)N(C)[C@@H](Cc1ccccc1)C(N)=O)C(C)C)C(C)C)C(C)C` [DRAGONAMIDE A] (X1-[NMeV][NMeV][NMeV][NMeF]-NH2) was run?
The IC50 was > 10 µM.

What about the IC50 (Trypanosoma cruzi) of the same compound?
Its IC50 is > 10 µM.

And the IC50 (Leishmania donovani)?
Its IC50 is 6.5 µM.

With `C#CCCC/C=C(\C)C(=O)N(C)[C@H](C(=O)N(C)[C@H](C(=O)N(C)[C@H](C(=O)N(C)[C@@H](Cc1ccccc1)C(N)=O)C(C)C)C(C)C)C(C)C` [DRAGONAMIDE E] (X2-[NMeV][NMeV][NMeV][NMeF]-NH2) as the compound, how does the IC50 (Plasmodium falciparum) read?
Its IC50 is > 10 µM.

What about the IC50 (Trypanosoma cruzi) of the same compound?
Its IC50 is > 10 µM.

What about the IC50 (Leishmania donovani) of the same compound?
The IC50 was 5.1 µM.

How did the IC50 (Trypanosoma cruzi) turn out when `CC1CS(=O)(=O)CCN1/N=C/c1ccc([N+](=O)[O-])o1` (centres undefined) [NIFURTIMOX] was run?
The IC50 was 13.5 µM.

How did the IC50 (Leishmania donovani) turn out when `C[C@@H]1[C@H](O)[C@@H](C)/C=C/C=C/C=C/C=C/C=C/C=C/C=C/[C@H](O[C@@H]2O[C@H](C)[C@@H](O)[C@H](N)[C@@H]2O)C[C@@H]2O[C@](O)(C[C@@H](O)C[C@@H](O)[C@H](O)CC[C@@H](O)C[C@@H](O)CC(=O)O[C@H]1C)C[C@H](O)[C@H]2C(=O)O` [AMPHOTERICIN B] was run?
Its IC50 is 0.1 µM.

What does the source list for `C/C(=C\C=C\C[C@H](C)C(Cl)(Cl)Cl)C(=O)N[C@H](c1nccs1)C(C)C` [HERBAMIDE B]?
IC50 (Plasmodium falciparum): > 10 µM; IC50 (Trypanosoma cruzi): > 10 µM; IC50 (Leishmania donovani): 5.9 µM
